Data from ChEMBL document CHEMBL1909628, “Discovery of 6-substituted indole-3-glyoxylamides as lead antiprion agents with enhanced cell line activity, improved microsomal stability and low toxicity” (Eur J Med Chem, 2011).

Legend:
[1] = Antiprion activity against PrPsc infected in mouse ScN2a cells assessed as complete clearance of PrPSc after 5 days by ELISA; format: cell-based; conditions: 120 h
Summary of the method: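 ScN2a cells (N2a infected with RML prion strain) seeded at 4×10^5 cells/well in MEM with 10% FBS, GlutaMax, geneticin. Compound added 4 h after seeding, 0.5% final DMSO, 5 days at 37 °C. Lysates captured on D18 Fab-coated ELISA plates overnight at 4 °C, HRP-D13 detection, ABTS, absorbance at 405 nm. Dose-response curves from three independent experiments.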

[2] = (§1) Toxicity in zebrafish assessed as mortality rate at 5 uM measured after 72 hrs; format: organism-based, Danio rerio; conditions: in vivo, read-out: Activity
Summary of the method: (§2)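 AB wild-type zebrafish embryos dechorionated with pronase at 48 hpf, 3 per well in methylene blue-free E3 medium. Dosed at 5 uM from 10 mM DMSO stocks (1% v/v DMSO). Kept at 28 °C for 72 h without food; survival scored at day 5 versus vehicle controls. Two experiments, each in triplicate.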

[3] = Antiprion activity against PrPsc infected in mouse SMB.s15 cells assessed as complete clearance of PrPSc after 5 days by dot blot analysis; format: cell-based; conditions: SMB.s15, 120 h
Summary of the method: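 SMB.s15 cells (scrapie-infected, mesodermal origin) in Medium 199 with 10% newborn calf and 5% fetal calf serum, seeded at 12,000 cells/well, 24 h attachment. Compound added from DMSO stock via HBSS dilution, 5 days at 37 °C. Lysates dot-blotted, proteinase K digestion (1 h, 37 °C), guanidine thiocyanate, anti-PrP 6H4 mAb, ECL. Triplicate, PrPSc relative to DMSO-only control.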

ScN2a = experiment: Cytotoxicity against mouse ScN2a cells up to 32 uM; format: cell-based
Summary of the method: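 ScN2a cells seeded separately in 96-well plates. Calcein cell viability assay run in parallel with the ELISA screen, up to 32 uM maximum.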

[4] = Cytotoxicity against mouse SMB.s15 cells at 20 uM after 5 days by MTT assay; format: cell-based; conditions: smb.s15, 120 h
Summary of the method: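 SMB.s15 cells at 12,000 cells/well, exposed to compound for 5 days at 37 °C (DMSO stock diluted via HBSS into medium). Viability measured by MTT assay per the reagent's standard protocol.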

[5] = Metabolic stability in mouse liver microsomes assessed as compound remaining after 30 mins by HPLC analysis; format: ADME, Microsome; conditions: read-out: Stability
Summary of the method: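 Mouse liver microsomes (0.5 mg/mL stock) in 0.2 M potassium phosphate pH 7.0 with DL-isocitrate, MgCl2 and isocitrate dehydrogenase. Preincubated 5 min at 37 °C, then started with NADPH. Sampled at t=0 and after 30 min at 37 °C, quenched in ice-cold acetonitrile with internal standard. Analysed by C18 HPLC, UV at 267 nm, in triplicate.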

[6] = (§3) Toxicity in zebrafish assessed as organism survival at 5 uM treated at 48 hrs post-fertilization measured after 3 days; format: organism-based, Danio rerio; conditions: in vivo; summary of the method: as §2
Danio rerio [7] = organism: Danio rerio; experiment: Toxicity in zebrafish assessed as swim bladder deformities at 5 uM treated at 48 hrs post-fertilization measured after 3 days by acridine orange staining method; format: organism-based; conditions: in vivo, 72 h
Summary of the method: (§4)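 Zebrafish larvae dosed at 5 uM from 48 hpf for three days (28 °C, E3 medium, 1% DMSO). Stained with acridine orange at 1 mg/mL in E3 for 30 min, then washed 3 × 10 min. Anesthetized with tricaine, mounted in 1% low-melt agarose with tricaine, and examined by microscopy for apoptosis and deformities.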

Danio rerio [8] = organism: Danio rerio; experiment: Toxicity in zebrafish assessed as yolk deformities at 5 uM treated at 48 hrs post-fertilization measured after 3 days by acridine orange staining method; format: organism-based; conditions: in vivo, 72 h; summary of the method: as §4
Danio rerio [9] = organism: Danio rerio; experiment: Toxicity in zebrafish assessed as induction of apoptosis at 5 uM treated at 48 hrs post-fertilization measured after 3 days by acridine orange staining method; format: organism-based; conditions: in vivo, 72 h; summary of the method: as §4
Danio rerio [10] = organism: Danio rerio; experiment: Toxicity in zebrafish assessed as otic capsule deformities at 5 uM treated at 48 hrs post-fertilization measured after 3 days by acridine orange staining method; format: organism-based; conditions: in vivo, 72 h; summary of the method: as §4
[11] = Solubility of the compound; format: physicochemical
Danio rerio [12] = organism: Danio rerio; experiment: as §3; format: organism-based; conditions: in vivo, 72 h, 5 µM; summary of the method: as §2
Danio rerio [13] = organism: Danio rerio; experiment: as §1; format: organism-based; conditions: in vivo, 72 h, 5 µM; summary of the method: as §2

Structure (SMILES)	EC50 [1]	mortality at 72 h, 5 µM [2]	EC50 [3]	Activity (ScN2a)	Activity [4]	remaining at 0.5 h [5]	survival at 72 h, 5 µM [6]	Activity (Danio rerio [7])	Activity (Danio rerio [8])	Activity (Danio rerio [9])	Activity (Danio rerio [10])	solubility [11]	Activity (Danio rerio [12])	Activity (Danio rerio [13])
COc1ccc(NC(=O)C(=O)c2c[nH]c3ccccc23)cc1	91 nM	20%	11 nM	Non-toxic	Non-toxic	67.9%	100%	–	–	–	–	–	–	–
COc1ccc(NC(=O)C(=O)c2c[nH]c3cc(C#N)ccc23)cc1	11 nM	–	2.2 nM	Non-toxic	Non-toxic	87.5%	100%	Non-toxic	Non-toxic	Non-toxic	Non-toxic	–	–	–
Cc1ccc(NC(=O)C(=O)c2c[nH]c3cc(C#N)ccc23)cc1	26 nM	20%	10.9 nM	Non-toxic	Non-toxic	88.2%	100%	–	–	–	–	–	–	–
O=C(Nc1ccc(-n2ccnc2)cc1)C(=O)c1c[nH]c2ccccc12	16 nM	–	1.3 nM	Non-toxic	Non-toxic	–	–	–	–	–	–	Insoluble	–	–
O=C(Nc1ccc(-c2nnco2)cc1)C(=O)c1c[nH]c2ccccc12	–	–	–	–	–	–	–	–	–	–	–	Insoluble	–	–
O=C(Nc1ccc(-n2cncn2)cc1)C(=O)c1c[nH]c2ccccc12	–	–	–	–	–	–	–	–	–	–	–	Insoluble	–	–
Cn1ccc(-c2ccc(NC(=O)C(=O)c3c[nH]c4ccccc34)cc2)n1	–	–	–	–	–	–	–	–	–	–	–	Insoluble	–	–
Cc1ccc2c(C(=O)C(=O)Nc3ccc(N4CCOCC4)cc3)c[nH]c2c1	–	20%	3.1 nM	Non-toxic	Non-toxic	–	100%	Non-toxic	Non-toxic	Non-toxic	Non-toxic	–	–	–
COc1ccc(NC(=O)C(=O)c2c[nH]c3c(Cl)cccc23)cc1	247 nM	–	24 nM	Non-toxic	Non-toxic	–	–	–	–	–	–	–	Toxic	–
Cc1ccc(NC(=O)C(=O)c2c[nH]c3c(Cl)cccc23)cc1	1260 nM	20%	470 nM	Non-toxic	Non-toxic	–	100%	–	–	–	–	–	–	–
O=C(Nc1ccc(-n2cccn2)cc1)C(=O)c1c[nH]c2cc(Cl)ccc12	175 nM	–	6.1 nM	Non-toxic	Non-toxic	96.7%	100%	–	–	–	–	–	–	–
O=C(Nc1ccc(-n2cccc2)cc1)C(=O)c1c[nH]c2ccccc12	–	–	6 nM	Non-toxic	Non-toxic	–	–	–	–	–	–	Insoluble	Toxic	–
Cc1ccc(NC(=O)C(=O)c2c[nH]c3ccccc23)cc1	206 nM	–	130 nM	Non-toxic	Non-toxic	64.9%	–	–	–	–	–	–	Toxic	Non-toxic
O=C(Nc1ccc(N2CCOCC2)cc1)C(=O)c1c[nH]c2ccccc12	65 nM	20%	9 nM	Non-toxic	Non-toxic	–	–	–	–	–	–	–	Toxic	–
O=C(Nc1ccc(-n2cccn2)cc1)C(=O)c1c[nH]c2ccccc12	14 nM	–	1 nM	Non-toxic	Non-toxic	93.6%	–	Non-toxic	Non-toxic	Non-toxic	Non-toxic	Insoluble	Toxic	–
